RBBP9 inh: human RBBP9 hydrolase inhibition. inhibition, % at 7.94 µM. O75884. recombinant RBBP9, FP-Rh probe fluorescence polarization. hit rate 0.2% among 220,000. AID 1515;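 active = inhibition above the campaign mean of all tested compounds plus 3 SD, cut at about 14% in these data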;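 note: plate controls were DMSO wells with RBBP9 for no effect and wells lacking RBBP9 protein for full effect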
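Controls: DMSO-treated enzyme wells and wells lacking RBBP9 | Material: RBBP9 protein | Technique: Fluorescence polarization | Replication: Single well per compound, no replicates | Buffer or medium: Tris-NaCl-Pluronic buffer, pH 8.0 | Timing: 30 min compound preincubation, 45 min probe labeling, 25 °C | Read-out basis: Percent inhibition from mP, scaled between DMSO and no-protein wells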
Wee1 stabilizer: human Wee1 degradation inhibition, primary screen; HeLa Luc-Wee1K328M stability, luciferase luminescence; 100% = proteasome inhibitor MG132 effect; reporter increase, % at 5 µM; hit rate 1.2% among 220,000; AID 1321;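 active = activation above the mean of all tested compounds plus 3 SD, set per screening run, cut at about 8.8% in these data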;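 note: cells exposed to compound for 20 h before luminescence read; 0% = DMSO alone and 100% = MG132 at 30 µM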
Target sequence (P30291 whole entry K328M): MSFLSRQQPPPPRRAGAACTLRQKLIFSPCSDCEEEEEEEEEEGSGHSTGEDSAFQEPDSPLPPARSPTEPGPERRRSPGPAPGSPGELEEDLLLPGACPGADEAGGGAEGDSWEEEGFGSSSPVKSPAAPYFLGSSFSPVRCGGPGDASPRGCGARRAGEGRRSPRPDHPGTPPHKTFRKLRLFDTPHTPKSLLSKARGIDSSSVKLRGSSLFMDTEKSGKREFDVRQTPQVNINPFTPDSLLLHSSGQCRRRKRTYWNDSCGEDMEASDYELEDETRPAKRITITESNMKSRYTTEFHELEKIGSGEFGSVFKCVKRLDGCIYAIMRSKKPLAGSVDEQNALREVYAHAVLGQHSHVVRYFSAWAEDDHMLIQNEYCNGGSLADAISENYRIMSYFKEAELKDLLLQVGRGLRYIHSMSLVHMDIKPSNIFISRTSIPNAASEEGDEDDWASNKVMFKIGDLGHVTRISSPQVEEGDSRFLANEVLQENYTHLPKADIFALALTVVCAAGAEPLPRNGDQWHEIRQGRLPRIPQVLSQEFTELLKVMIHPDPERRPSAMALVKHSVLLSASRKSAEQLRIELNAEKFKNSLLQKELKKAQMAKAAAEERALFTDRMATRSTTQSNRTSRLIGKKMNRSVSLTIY
Pf gamet viab: inhibitors of late stage P. falciparum gametocyte viability; inhibition, % at 10.9 µM; hit rate 0.065% among 150,000; P. falciparum stage V gametocytes, ATP luminescence, 24 h;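 active = inhibition above the mean plus 3 SD of compounds within the control limits, set per campaign, cut at about 38% in these data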;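 note: 0% = DMSO wells and 100% = medium only without gametocytes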
zVAD death inh: blocks zVAD induced death of L929 cells. L929 zVAD necroptosis rescue, ATP luminescence, 24 h; with zVAD 60 µM. hit rate 0.38% among 220,000. viability rescue, % at 10 µM;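 active = activation, scaled between plate controls, above about 75%, limit read from the data; inactive = activation under that limit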;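 note: 0% = zVAD with DMSO and 100% = DMSO alone without zVAD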
m-calpain inh: inhibitors of pig calpain II; purified calpain II, fluorogenic peptide substrate, 30 min; inhibition, % at 16 µM; hit rate 0.37% among 220,000; AID 1236;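 active = inhibition above about 50%, limit read from the data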
TNF necrop inh: inhibitors of TNF-alpha induced necroptosis in Jurkat FADD-/- cells; Jurkat FADD-/- TNF necroptosis rescue, ATP luminescence, 24 h; 0 = TNF only, 100 = no-TNF cells; activation (protection from cell death), % at 10 µM; hit rate 0.068% among 220,000;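 active = activation, meaning protection from cell death, of at least 50% relative to plate controls; inactive = activation below 50%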;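 note: necroptosis triggered by 40 ng/mL TNF-alpha added together with compound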
* hit, by the source's call; nt = not tested or not shown. Hits are enriched below; roughly 2.1% of the tested compounds scored in any of these assays.

SMILES	RBBP9 inh	Wee1 stabilizer	Pf gamet viab	zVAD death inh	m-calpain inh	TNF necrop inh
Cc1cccc(/C=C/C(=O)c2ccc(N3CCOCC3)cc2)c1	-4	-1	-2	-1	53*	1
Cc1cc(C(=O)NN)c2cc(Br)ccc2n1	-11	-1	nt	0	12	1
Cc1nc(SCC(=O)c2ccccc2)c(C#N)c(-c2ccco2)c1C(=O)NCc1ccco1	8	4	nt	-1	-14	-5
Cc1ccc(CNC(=O)CSc2nc3[nH]ncc3c(=O)[nH]2)cc1	-3	-2	-30	0	27	0
CCOC(=O)c1cnn(-c2cc(C)nc3c(-c4ccccc4)cnn23)c1N	-14	11*	5	1	-28	3
O=C(CCC(=O)N1CCOCC1)c1ccc(F)cc1	-2	1	-8	1	-26	1
Cc1noc(C)c1COc1cccc(C(=O)Nc2ccc(C#N)cc2)c1	-8	0	nt	1	10	-3
O=C(CSc1ccc2nnc(-c3ccncc3)n2n1)Nc1nccs1	5	2	nt	2	65*	3
O=C1CCCCC1C(Nc1ccc(Cl)cc1)c1ccccc1 (stereo not drawn)	-5	9.5*	nt	0	14	-7
CCOC(=O)/C(N=Nc1c(C)n(C)n(-c2ccccc2)c1=O)=C(\C)O	-8	8.9*	65*	1	5	1
C=CCN=C1S/C(=C/c2cccc([N+](=O)[O-])c2)C(=O)N1CC=C	-5	9.9*	-4	-1	11	-12
O=C1CC(C(=O)Nc2ccc(Cl)cc2)n2ncnc2N1 (stereo not drawn)	2	0	10	-1	74*	1
Cc1ccc(C(=O)NCCCNc2ccccc2[N+](=O)[O-])cc1	-10	-2	nt	7	51*	0
Cn1c(=O)c2c(nc(Sc3ncnn3CC(=O)NC3CCCCC3)n2C)n(C)c1=O	-7	2	0	-1	-22	3
CCOC(=O)C1(CCCc2ccccc2)CCN(C(=O)Cc2nonc2C)CC1	-10	5	6	-1	13	1
CCOC(=O)c1cnc(SC2CCc3ccccc3C2=O)nc1N (stereo not drawn)	-4	-1	nt	0	59*	-1
C=CCCOc1ccccc1C(N)=O	1	1	5	2	12	6
Cc1ccc([N+](=O)[O-])cc1N/C=C1\CCc2ccccc2C1=O	-2	-2	nt	2	5	-5
CCOc1cc(C(=O)NCCCn2ccnc2)cc(OCC)c1OCC	-2	0	-23	0	4	2
C#CCOCCOCCOCCNc1nc(N2CCN(C(=O)C([C@@H](C)CC)n3cc(C(N)CC(C)C)nn3)CC2)nc(N2CCN(C(=O)[C@H](CCC(=O)O)n3cc(C(N)Cc4ccc(O)cc4)nn3)CC2)n1 (stereo partly drawn)	-8	11*	nt	0	-5	1
COc1cccc(N2CN(C3CCCCC3)CNC2=S)c1	0	-3	10	-1	2	0
O=C(/C=C\c1ccc(-c2ccccc2)o1)c1ccccc1	-6	8.8*	0	0	-21	-9
Cc1ccc(C(=O)NC(=S)Nc2ccc3[nH]c(=O)[nH]c3c2)cc1	-7	2	3	6	20	2
Nc1ccccc1S(=O)(=O)NC1=NCCCCC1	-5	3	18	0	-7	1
COc1ccc(OCC(=O)Nc2ccc3c(c2)nc(CCN2CCOCC2)n3C)cc1	-4	9.1*	5	0	0	2
SMILES	RBBP9 inh	Wee1 stabilizer	Pf gamet viab	zVAD death inh	m-calpain inh	TNF necrop inh
CCOC(=O)C1=C(C)N(C)C(=S)NC1c1ccc(Cl)cc1 (stereo not drawn)	-5	9.9*	-12	1	6	-2
O=C(O)CC1(CC(=O)NCc2csc(-c3cccs3)n2)CCCCC1	0	4	9	1	-4	0
COCCN(C(=O)c1ccccc1F)c1nnc(-c2ccc(OC)cc2)s1	nt	nt	-7	nt	nt	nt
CCCCCCCCCCCCCCCC[n+]1cccc2ccccc21	0	-3	0	12	99*	-16
Cc1ccc(S(=O)(=O)N2CCN(Cc3ccsc3)CC2)cc1	0	0	7	1	-28	1
CC1CCN(C(=O)CNC(=O)CNS(=O)(=O)c2ccccc2)CC1	nt	nt	2	nt	nt	nt
Cc1c(C(=O)O)c(C(=O)O)c2n1CCS2	6	1	0	0	-8	0
